Test results: ChEMBL document CHEMBL3997796 (J Med Chem, 2017)
Activity calls are given as the source filed them. The rule behind the calls is not given here.

How the values were obtained:
[1] = target: T1, Lysophosphatidic acid receptor 1 (Homo sapiens, UniProt Q92633); assay: Agonist activity at LPA1 receptor (unknown origin) expressed in rat RH7777 cells assessed as increase in intracellular calcium level measured every 3.42 secs for 70 secs by Fura-2-AM dye based fluorescence assay; format: functional, cell-based
Autotaxin [2] = target: T2, Autotaxin (Homo sapiens, UniProt Q13822); assay: Inhibition of recombinant human C-terminal FLAg-tagged ATX nucleotide pyrophosphate phosphatase activity expressed in baculovirus infected sf9 cells using pNP-TMP as substrate measured every 2 mins for 1 hr by fluorescence assay
Autotaxin [3] = target: T2, Autotaxin; assay: Competitive inhibition of recombinant human C-terminal FLAg-tagged ATX expressed in baculovirus infected sf9 cells using varying levels of FRET based FS-3 substrate at 0.5 to 2 times IC50 measured every 2 mins for 1 hr by Michaelis-Menten plot analysis
[4] = target: T1, Lysophosphatidic acid receptor 1; assay: Antagonist activity at LPA1 receptor (unknown origin) expressed in rat RH7777 cells assessed as inhibition of LPA-induced intracellular calcium level measured every 3.42 secs for 70 secs by Fura-2-AM dye based fluorescence assay; format: functional, cell-based
[5] = target: T3, Lysophosphatidic acid receptor 3 (Homo sapiens) (UniProt Q9UBY5); assay: Antagonist activity at LPA3 receptor (unknown origin) expressed in rat RH7777 cells assessed as inhibition of LPA-induced intracellular calcium level up to 100 uM measured every 3.42 secs for 70 secs by Fura-2-AM dye based fluorescence assay; format: functional, cell-based
T3 sequence (whole entry): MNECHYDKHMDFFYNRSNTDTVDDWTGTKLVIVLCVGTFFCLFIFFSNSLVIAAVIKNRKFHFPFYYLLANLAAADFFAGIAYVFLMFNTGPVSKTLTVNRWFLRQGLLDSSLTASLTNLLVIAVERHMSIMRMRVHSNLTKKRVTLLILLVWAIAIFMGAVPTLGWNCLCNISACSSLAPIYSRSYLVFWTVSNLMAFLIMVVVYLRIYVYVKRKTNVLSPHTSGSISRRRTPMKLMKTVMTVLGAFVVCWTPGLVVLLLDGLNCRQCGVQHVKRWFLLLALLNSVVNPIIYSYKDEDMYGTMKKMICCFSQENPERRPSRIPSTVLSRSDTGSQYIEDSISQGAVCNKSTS

[6] = target: Lysophosphatidic acid receptor 2 (Homo sapiens) (UniProt Q9HBW0); assay: Antagonist activity at LPA2 receptor (unknown origin) expressed in MEF cells assessed as inhibition of LPA-induced intracellular calcium level up to 100 uM measured every 3.42 secs for 70 secs by Fura-2-AM dye based fluorescence assay; format: functional, cell-based
[7] = target: Lysophosphatidic acid receptor 4 (Homo sapiens) (UniProt Q99677); assay: Antagonist activity at LPA4 receptor (unknown origin) expressed in CHO cells assessed as inhibition of LPA-induced intracellular calcium level up to 100 uM measured every 3.42 secs for 70 secs by Fura-2-AM dye based fluorescence assay; format: functional, cell-based
[8] = target: Lysophosphatidic acid receptor 5 (Homo sapiens) (UniProt Q9H1C0); assay: Antagonist activity at FLAG-tagged LPA5 receptor (unknown origin) expressed in rat B103 cells assessed as inhibition of LPA-induced intracellular calcium level up to 100 uM measured every 3.42 secs for 70 secs by Fura-2-AM dye based fluorescence assay; format: functional, cell-based
[9] = target: T4, Glycerophosphocholine cholinephosphodiesterase ENPP6 (Homo sapiens) (UniProt Q6UWR7); assay: Inhibition of ENPP6 (unknown origin) using pNPPC as substrate measured every 2 mins for 1 hr by […]
T4 sequence (whole entry): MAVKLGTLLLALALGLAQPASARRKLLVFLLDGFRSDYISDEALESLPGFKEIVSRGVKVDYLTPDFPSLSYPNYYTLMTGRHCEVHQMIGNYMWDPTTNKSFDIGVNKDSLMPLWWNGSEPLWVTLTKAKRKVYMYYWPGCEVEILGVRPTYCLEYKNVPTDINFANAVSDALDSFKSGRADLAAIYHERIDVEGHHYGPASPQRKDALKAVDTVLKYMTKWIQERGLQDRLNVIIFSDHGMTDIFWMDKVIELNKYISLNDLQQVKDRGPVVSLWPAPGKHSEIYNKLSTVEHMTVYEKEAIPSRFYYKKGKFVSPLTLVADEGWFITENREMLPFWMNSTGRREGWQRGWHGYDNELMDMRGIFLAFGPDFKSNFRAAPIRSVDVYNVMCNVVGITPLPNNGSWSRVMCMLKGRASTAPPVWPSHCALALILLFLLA
Method in brief: (§1)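 10 nM ENPP6 or ENPP7, 10 μM pNPPC, compound 0–10 μM, triplicate; ENPP6 buffer 100 mM Tris, 500 mM NaCl, 0.05% Triton pH 9.0; ENPP7 buffer 50 mM Tris, 150 mM NaCl, 10 mM taurocholate pH 8.5; 405 nm absorbance every 2 min for 1 h.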

[10] = target: T5, Ectonucleotide pyrophosphatase/phosphodiesterase family member 7 (Homo sapiens) (UniProt Q6UWV6); assay: Inhibition of ENPP7 (unknown origin) using pNPPC as substrate measured every 2 mins for 1 hr by […]; method in brief: as §1
T5 sequence (whole entry): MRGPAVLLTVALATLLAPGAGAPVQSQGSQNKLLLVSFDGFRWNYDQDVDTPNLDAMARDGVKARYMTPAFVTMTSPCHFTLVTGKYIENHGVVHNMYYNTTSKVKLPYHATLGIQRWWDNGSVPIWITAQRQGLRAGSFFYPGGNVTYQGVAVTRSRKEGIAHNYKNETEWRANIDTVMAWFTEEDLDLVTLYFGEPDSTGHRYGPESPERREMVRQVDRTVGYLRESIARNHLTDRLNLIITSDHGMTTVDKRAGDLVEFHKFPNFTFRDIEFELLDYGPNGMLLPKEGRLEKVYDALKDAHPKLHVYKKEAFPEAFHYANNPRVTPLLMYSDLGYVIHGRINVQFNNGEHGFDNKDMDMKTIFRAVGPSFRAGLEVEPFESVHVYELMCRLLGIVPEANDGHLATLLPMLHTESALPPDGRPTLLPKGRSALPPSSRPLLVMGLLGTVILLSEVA

Autotaxin [11] = target: T2, Autotaxin; assay: Inhibition of ATX (unknown origin) expressed in human A2058 cells assessed as inhibition of LPC-induced cell invasion after 20 hrs by calcein-AM dye based matrigel-mediated Boyden chamber assay
B16-F10 = assay: Antitumor activity against mouse B16F10 cells implanted in C57BL/6 mouse assessed as reduction in metastatic tumor nodules on lungs at 1 mg/kg, ip administered daily up to 10 days measured on day 21; format: functional, organism-based
Method in brief: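 C57BL/6 mice, 8–12 weeks, given 1 × 10^5 B16F10 cells by tail vein; 1 mg/kg i.p. daily from day 0 (before inoculation) to day 10, vehicle PBS with 1% DMSO and 50 μM charcoal-stripped mouse serum albumin; sacrifice day 21, lung nodules counted; one-way ANOVA with Bonferroni.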

[12] = Stability in mouse 4T1 cells assessed as parent compound remaining at 10 uM after 16 hrs by LC-MS/MS method; format: ADME, cell-based; conditions: read-out: Stability
Method in brief: (§2)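 4T1 cells (1 × 10^4/well) attached overnight, then 10 μM compound in DMEM with 1% charcoal-stripped FBS (0.1% DMSO final); quadruplicate samples at 0, 16, 40 h, centrifuged, diethyl ether extracted twice, LC-MS/MS peak areas normalized to 0 h.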

[13] = Stability in mouse 4T1 cells assessed as parent compound remaining at 10 uM after 40 hrs by LC-MS/MS method; format: ADME, cell-based; conditions: read-out: Stability; method in brief: as §2
4T1 = assay: Growth inhibition of mouse 4T1 cells at 10 uM after 48 hrs by CellTiter blue assay; format: cell-based; conditions: 4t1, 48 h
Autotaxin [14] = target: T2, Autotaxin; assay: Inhibition of ATX (unknown origin) expressed in human A2058 cells assessed as inhibition of LPC-induced cell invasion at 10 uM after 20 hrs by calcein-AM dye based matrigel-mediated Boyden chamber assay
Autotaxin [15] = target: T2, Autotaxin; assay: Inhibition of ATX (unknown origin)

T1 sequence (Q92633 whole entry): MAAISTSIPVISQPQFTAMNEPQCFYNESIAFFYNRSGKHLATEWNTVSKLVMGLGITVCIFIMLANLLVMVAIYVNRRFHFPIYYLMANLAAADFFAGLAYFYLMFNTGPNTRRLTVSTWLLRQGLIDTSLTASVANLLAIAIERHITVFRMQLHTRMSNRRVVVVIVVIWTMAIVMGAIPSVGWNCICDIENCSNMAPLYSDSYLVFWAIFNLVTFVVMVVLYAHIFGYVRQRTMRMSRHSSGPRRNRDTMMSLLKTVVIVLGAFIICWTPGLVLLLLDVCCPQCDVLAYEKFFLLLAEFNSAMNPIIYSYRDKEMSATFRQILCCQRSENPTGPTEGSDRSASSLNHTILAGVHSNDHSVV
Lysophosphatidic acid receptor 4 (Homo sapiens), sequence (Q99677 whole entry): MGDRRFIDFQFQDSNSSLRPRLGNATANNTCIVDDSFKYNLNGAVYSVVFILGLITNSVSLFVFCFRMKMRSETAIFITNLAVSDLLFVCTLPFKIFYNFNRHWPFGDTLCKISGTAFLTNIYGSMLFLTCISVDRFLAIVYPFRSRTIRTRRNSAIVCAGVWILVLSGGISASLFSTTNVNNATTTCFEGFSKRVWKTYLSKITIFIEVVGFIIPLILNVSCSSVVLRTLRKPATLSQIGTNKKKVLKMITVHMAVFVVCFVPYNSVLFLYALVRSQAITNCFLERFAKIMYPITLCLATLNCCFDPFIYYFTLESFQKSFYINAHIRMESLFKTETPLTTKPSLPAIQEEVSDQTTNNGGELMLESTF
Lysophosphatidic acid receptor 5 (Homo sapiens), sequence (Q9H1C0 whole entry): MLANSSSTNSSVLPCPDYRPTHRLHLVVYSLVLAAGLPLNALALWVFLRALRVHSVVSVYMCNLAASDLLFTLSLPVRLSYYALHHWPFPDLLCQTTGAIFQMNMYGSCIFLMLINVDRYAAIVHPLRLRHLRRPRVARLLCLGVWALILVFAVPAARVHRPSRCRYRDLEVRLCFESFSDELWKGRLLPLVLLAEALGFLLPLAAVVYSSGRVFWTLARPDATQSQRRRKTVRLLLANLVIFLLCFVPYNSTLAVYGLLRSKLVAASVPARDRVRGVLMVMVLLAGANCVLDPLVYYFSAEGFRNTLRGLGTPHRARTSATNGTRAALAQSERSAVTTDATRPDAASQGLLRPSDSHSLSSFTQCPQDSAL
Lysophosphatidic acid receptor 2 (Homo sapiens), sequence (Q9HBW0 whole entry): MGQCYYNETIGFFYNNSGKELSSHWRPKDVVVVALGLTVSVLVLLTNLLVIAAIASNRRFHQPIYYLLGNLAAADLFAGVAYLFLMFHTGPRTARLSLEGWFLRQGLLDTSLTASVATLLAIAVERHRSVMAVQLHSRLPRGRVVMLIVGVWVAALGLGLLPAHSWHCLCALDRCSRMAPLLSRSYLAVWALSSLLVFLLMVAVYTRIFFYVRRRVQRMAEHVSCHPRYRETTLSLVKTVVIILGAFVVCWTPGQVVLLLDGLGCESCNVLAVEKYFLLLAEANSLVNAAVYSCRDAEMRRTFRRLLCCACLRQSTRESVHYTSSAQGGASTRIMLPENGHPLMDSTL

## CCCCCCCC/C=C\CCCCCCCC(=O)OCC(O)COP(=O)(O)O (stereo not drawn)
[1]
  EC50: 80 nM

## O=S(=O)(c1cc(C(=S)Nc2cc(F)c(F)c(F)c2)c(Cl)cc1Cl)N1CCOCC1
Autotaxin [2]
  inhibition: inactive
Autotaxin [3]
  inhibition: Active
[4]
  IC50: Not Active
[5]
  inhibition: inactive
[6]
  inhibition: inactive
[7]
  inhibition: inactive
[8]
  inhibition: inactive
[9]
  inhibition: inactive
[10]
  inhibition: inactive
Autotaxin [11]
  inhibition: Dose-dependent effect
B16-F10
  Activity: Active
[12]
  remaining at 16 h, 10 µM: 93.2%
[13]
  remaining at 40 h, 10 µM: 102%
4T1
  Activity: Toxic
Autotaxin [14]
  inhibition: Active

## O=C(Nc1cccc(F)c1)c1cc(S(=O)(=O)N2CCOCC2)c(Cl)cc1Cl
Autotaxin [2]
  inhibition: inactive
Autotaxin [3]
  inhibition: Active
[9]
  inhibition: inactive
[10]
  inhibition: inactive
[12]
  remaining at 16 h, 10 µM: 79.7%
[13]
  remaining at 40 h, 10 µM: 79.5%
Autotaxin [15]
  IC50: 116 nM
